Assays:
[1] = target: T1, DNA topoisomerase 2-alpha (Homo sapiens, UniProt P11388); test: Inhibition of topoisomerase 2alpha in human SW620 organoids transfected with VimPro-GFP reporter assessed as reversion of epithelial-mesenchymal transition by measuring reduction in vimentin expression after 72 hrs by Hoechst 33342 staining based GFP reporter gene assay
Procedure, shortened: (§1)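 SW620 cells stably carrying VimPro-GFP or EcadPro-mCherry (puromycin selected) grown as organoids and dosed 72 h. Stained with 16 μM Hoechst 33342 for 1 h and imaged as 15 z-layers, 26.5 μm apart. Nuclei segmented and GFP- or mCherry-positive cells counted above background thresholds. Percent positive cells normalised to DMSO.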

[2] = target: T1, DNA topoisomerase 2-alpha; test: Inhibition of topoisomerase 2alpha in human SW620 organoids transfected with EcadPro-RFP reporter assessed as reversion of epithelial-mesenchymal transition by measuring increase in E-cadherin expression after 72 hrs by Hoechst 33342 staining based mCherryRFP reporter gene assay; procedure, shortened: as §1

T1 sequence (P11388 whole entry): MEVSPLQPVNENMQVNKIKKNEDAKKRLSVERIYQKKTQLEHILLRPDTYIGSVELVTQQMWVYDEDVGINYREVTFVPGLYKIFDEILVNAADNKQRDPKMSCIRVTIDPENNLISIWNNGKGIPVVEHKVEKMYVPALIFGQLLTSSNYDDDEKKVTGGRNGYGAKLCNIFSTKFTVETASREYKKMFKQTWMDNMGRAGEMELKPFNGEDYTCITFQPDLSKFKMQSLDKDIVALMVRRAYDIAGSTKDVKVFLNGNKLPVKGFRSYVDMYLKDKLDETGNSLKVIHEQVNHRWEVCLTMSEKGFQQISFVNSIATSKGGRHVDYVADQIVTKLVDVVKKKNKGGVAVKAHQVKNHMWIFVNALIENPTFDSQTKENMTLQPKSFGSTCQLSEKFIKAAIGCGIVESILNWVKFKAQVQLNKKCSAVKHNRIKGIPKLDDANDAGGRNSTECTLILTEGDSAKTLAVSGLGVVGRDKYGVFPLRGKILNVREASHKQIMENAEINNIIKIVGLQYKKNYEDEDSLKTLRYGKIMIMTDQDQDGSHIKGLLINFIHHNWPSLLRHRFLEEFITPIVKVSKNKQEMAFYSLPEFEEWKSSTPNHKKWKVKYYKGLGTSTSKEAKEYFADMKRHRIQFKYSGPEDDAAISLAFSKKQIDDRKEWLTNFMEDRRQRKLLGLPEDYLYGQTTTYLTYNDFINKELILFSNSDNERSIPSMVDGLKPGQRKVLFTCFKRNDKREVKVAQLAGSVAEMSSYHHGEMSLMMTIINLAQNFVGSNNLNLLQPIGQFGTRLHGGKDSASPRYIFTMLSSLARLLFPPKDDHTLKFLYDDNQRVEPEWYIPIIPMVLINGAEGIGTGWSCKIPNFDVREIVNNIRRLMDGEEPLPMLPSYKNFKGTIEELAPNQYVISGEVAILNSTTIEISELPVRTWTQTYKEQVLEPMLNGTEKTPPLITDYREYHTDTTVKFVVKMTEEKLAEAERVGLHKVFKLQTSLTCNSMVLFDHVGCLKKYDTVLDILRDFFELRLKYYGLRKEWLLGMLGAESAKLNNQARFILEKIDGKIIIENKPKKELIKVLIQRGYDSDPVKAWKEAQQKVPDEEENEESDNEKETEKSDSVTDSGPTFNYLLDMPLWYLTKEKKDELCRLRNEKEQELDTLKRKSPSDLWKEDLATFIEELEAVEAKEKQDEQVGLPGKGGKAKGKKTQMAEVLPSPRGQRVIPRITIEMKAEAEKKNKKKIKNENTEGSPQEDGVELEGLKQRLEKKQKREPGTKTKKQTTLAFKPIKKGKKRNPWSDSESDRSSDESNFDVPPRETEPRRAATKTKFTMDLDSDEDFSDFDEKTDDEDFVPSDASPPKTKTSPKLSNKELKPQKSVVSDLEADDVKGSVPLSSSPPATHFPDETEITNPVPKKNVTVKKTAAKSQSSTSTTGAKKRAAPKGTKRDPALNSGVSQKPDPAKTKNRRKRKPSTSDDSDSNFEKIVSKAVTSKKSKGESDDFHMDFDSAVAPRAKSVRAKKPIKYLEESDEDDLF

| EC50 [1] | EC50 [2] | SMILES |
| --- | --- | --- |
| 1.7 µM | 3.4 µM | CC(=O)Nc1ccc2c(-c3ccoc3)ccnc2c1O |
| 4 µM | 9 µM | COc1cc(NC(C)=O)c(O)c2nccc(-c3ccccc3NC(=O)c3ccccc3)c12 |
| 1 µM | 3.3 µM | O=C(CN1CCOCC1)Nc1ccc2c(-c3cc4ccccc4o3)ccnc2c1O |
| 1.2 µM | 1.6 µM | CC(=O)Nc1ccc2c(-c3cc(F)ccc3O)ccnc2c1O |
| 2.4 µM | 3 µM | O=C(CCN1CCOCC1)Nc1ccc2c(-c3cc4ccccc4o3)ccnc2c1O |
| 1.2 µM | 1.1 µM | CC(=O)Nc1ccc2c(-c3cccs3)ccnc2c1O |
| 1.9 µM | 1.2 µM | O=C(CCN1CCOCC1)Nc1ccc2c(-c3cc(F)ccc3O)ccnc2c1O |
| 4.7 µM | 3.1 µM | CC(C)(C)C(=O)Nc1ccc2c(-c3ccccc3)ccnc2c1O |
| 9.5 µM | 5.5 µM | CC(=O)Nc1ccc(-c2ccnc3c(O)c(NC(C)=O)ccc23)cc1 |
| 3.5 µM | 5.4 µM | CC(=O)Nc1ccc2c(-c3cc4ccccc4o3)ccnc2c1O |
